# Screening results as filed in PubChem BioAssay.
# A selection: hits, their analogues and other compounds. The true share with any hit is near 4.1%.
# KCNK9 inh: blocks the human KCNK9 two-pore domain potassium channel | Q9NPC2 | HEK293 KCNK9, FluxOR thallium flux fluorescence; active compounds read low | B-score at 10 µM | actives 1.2% (n = 310,000) | AID 488922;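 active means ratio B-score over 3 SD below the library mean, with starting fluorescence within 5 SD of its mean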;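 further: negative B-score means less thallium flux so channel inhibition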
# Target sequence (Q9NPC2 whole entry, looked up, the tested form may be a part): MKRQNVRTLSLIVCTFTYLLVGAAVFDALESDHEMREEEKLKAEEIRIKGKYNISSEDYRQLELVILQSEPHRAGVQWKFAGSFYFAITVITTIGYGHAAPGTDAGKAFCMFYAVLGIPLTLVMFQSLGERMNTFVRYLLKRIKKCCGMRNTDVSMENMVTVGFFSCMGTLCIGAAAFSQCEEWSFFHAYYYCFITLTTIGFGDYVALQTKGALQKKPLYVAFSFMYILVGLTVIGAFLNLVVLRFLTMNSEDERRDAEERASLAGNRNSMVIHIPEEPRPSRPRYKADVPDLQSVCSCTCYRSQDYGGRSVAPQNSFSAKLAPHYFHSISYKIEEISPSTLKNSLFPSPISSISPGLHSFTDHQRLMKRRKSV
# Cl transport mod: modulates chloride dependent transport by human KCC2. Q9H2X9. KCC2 cells, thallium flux FluoZin-2 fluorescence. B-score of Tl+ flux slope (higher = more flux/activation; lower = inhibition) at 10 µM. actives 2.2% (n = 190,000);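 active means thallium flux slope and its plate-corrected score both differing from the plate sample mean at a set confidence after two filtering rounds, in either direction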;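 further: slope of fluorescence scaled to starting intensity during 10 to 20 s after thallium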
# hERG protect: shields human hERG channel from block by proarrhythmic agents; CHO-hERG, FluxOR thallium flux, dofetilide IC70 present; activation (rescue from dofetilide block), less the hit threshold, % at 10 µM; actives 0.51% (n = 310,000);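 active means activation above the mean of controls blocked by dofetilide plus 5 SD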;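 further: thallium influx through hERG after potassium depolarization seen as dye fluorescence rise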
# KCNQ1 block: inhibitors of human KCNQ1 potassium channel | actives 1.3% (n = 310,000) | CHO-K1 KCNQ1, FluxOR thallium flux fluorescence; active compounds read high | B-score at 10 µM | AID 2642 | P51787;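 active means compounds whose thallium flux B-score, printed positive for inhibition, exceeds three library SD while starting fluorescence stays within three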;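 further: channel opened by potassium depolarization with thallium stimulus after 20 min compound exposure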
# KCNK3 block: human KCNK3 channel inhibition, primary screen; O14649; B-score at 10 µM; AID 602410; actives 0.84% (n = 340,000); CHO-KCNK3 thallium flux, FluxOR fluorescence; active compounds read low;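 active means B-score under library mean minus 4 SD, starting fluorescence ratio at most library mean plus 5 SD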;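 further: more negative B-score means stronger inhibition of thallium flux through KCNK3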
# KCNQ1 act: human KCNQ1 channel potentiation or activation. AID 2648. CHO-K1 KCNQ1, thallium flux FluxOR fluorescence; active compounds read high. actives 0.35% (n = 310,000). P51787. B-score at 10 µM;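 active means fluorescence ratio B-score, a plate-corrected score, at least three library SD, with initial intensity B-score within 5 SD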
#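 System: CHO-K1 cells stably expressing KCNQ1 / Medium: assay buffer for compound exposure, DMSO matched across wells / Reagent: thallium- and potassium-containing depolarizing buffer / Compound: one concentration, matched DMSO / Incubation: 20 min compound pretreatment at room temperature / Measured by: kinetic FluxOR fluorescence, 10 s baseline plus 110 s post-stimulus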
# * marks the source's active call; other numbers are inactive results; i = inactive; . = not tested or not shown.
SMILES,KCNK9 inh,Cl transport mod,hERG protect,KCNQ1 block,KCNK3 block,KCNQ1 act
O=C(NCCc1ccccc1)C1CCC(CNS(=O)(=O)c2ccc(F)cc2)CC1 (stereo not given),i,.,-4.3,i,i,i
CC1CCN(C(=O)CN(c2ccc(Cl)c(C(F)(F)F)c2)S(C)(=O)=O)CC1,i,-0.0568,-7.4,i,i,i
COc1cccc(-c2ncc3ccccc3c2COC(=O)c2ccc(C(F)(F)F)cc2)c1,.,.,.,.,i,.
COc1ccc(-c2cn3nc(SCC(=O)NC4CCCCC4)ccc3n2)cc1,i,.,5.3*,i,i,i
CCOC(=O)c1cnn(-c2nc3c(C)cccc3s2)c1C(F)(F)F,-7.89*,-0.402,-10.3,i,i,i
CCn1c(C)c(C(C)=O)c(N2CCN(c3ccccn3)CC2)nc1=S,-6.67*,-1.05,1.5,i,i,i
Cn1nc(C(F)(F)F)c(CN2CC(C)(C)C2=O)c1N1CCOCC1,i,0.454,5.0*,i,i,i
Cc1ccc2nc(NS(=O)(=O)c3cn(C)nc3C)sc2c1,i,.,-2.2,i,i,i
COc1ccccc1CNCc1cccc(Oc2ccccc2)c1,i,-1.15,-15.5,i,i,8*
Cc1nn(-c2ccccn2)c2c1C(c1ccccc1Cl)C1=C(N2)c2ccccc2C1=O (stereo not given),-7.02*,-0.839,-8.4,i,i,i
CCc1cccc(OCCn2nc(C(=O)O)c3ccccc3c2=O)c1,i,-0.93,-8.5,i,i,i
NC1=NC(c2ccc(F)cc2)n2c(nc3ccccc32)N1 (stereo not given),i,1.02,-7.6,i,i,i
O=C(Cc1ccccc1)NC1CCN(S(=O)(=O)c2ccc(C(=O)O)cc2)CC1,i,0.561,6.1*,i,i,i
CCNC(=S)Nc1ccc(Oc2ccccc2)cc1,i,.,-7.6,i,i,i
COc1ccc(-c2noc(-c3ccc4c(c3)OCO4)n2)cc1,i,0.443,-0.5,i,i,i
CS(=O)(=O)N(CCc1ccccc1)CC(=O)Nc1ccc2c(c1)OCO2,-7.91*,-0.316,-8.2,i,i,i
CCOc1cc(N2CCOCC2)c(OCC)cc1NC(=O)CN1C(=O)NC(CC)(c2ccc(F)cc2)C1=O (stereo not given),.,.,.,.,i,.
O=c1oc2ccccc2c(Cl)c1CN1CCCCC1,i,-1,1.4,i,i,15*
CC(C)C(=O)NC(=S)Nc1ccccc1C(F)(F)F,i,.,-10.8,i,i,i
COc1cc(NC(=O)CSCc2cnn(-c3ccccc3)c2-n2cccc2)cc(OC)c1,i,.,-4.5,i,i,i
Cc1ccccc1-c1cccc([C@@H]2C[C@H]3[C@H](CON3C)CN2S(=O)(=O)c2ccccc2C)c1,.,.,.,.,i,.
CCCN1CCC(NC(=S)Nc2cccc(Cl)c2Cl)CC1,i,-0.0743,-17.6,i,i,13*
CCOc1ccc(CNCCN2CCCC2)cc1,i,.,-9.4,7*,i,i
O=[N+]([O-])c1ccc(N2N=C(c3ccccc3)CC2c2ccccc2O)cc1 (stereo not given),i,.,-6.7,i,i,i
Cc1ccc(S(=O)(=O)c2c(C)nn(C(C)(C)C)c2OC(=O)C2CCCC2)cc1,-8*,1.82,-2.6,i,-8.82*,i
SMILES,KCNK9 inh,Cl transport mod,hERG protect,KCNQ1 block,KCNK3 block,KCNQ1 act
COc1ccc(OC)c(-c2cc(C(=O)N3CCc4ccccc4C3)no2)c1,i,-1.26,-9.6,6*,i,i
Cc1cccc(NC(=S)NC(=O)c2cc(-c3ccccc3)nc3ccccc23)c1,i,8.49*,6.1*,i,i,18*
CS(=O)(=O)N(Cc1ccccc1)c1ccc(C(=O)Nc2ccc(C(N)=O)cc2)cc1,i,.,45.5*,i,i,i
O=C(NCc1ccc(F)cc1)C(c1cccnc1)N(C(=O)c1csnn1)c1ccccc1 (stereo not given),i,.,-6.7,i,i,i
CCCc1cc(=O)oc2cc(OC3CCCCC3=O)ccc12 (stereo not given),i,.,-6.4,i,i,i
C#CCn1c(=NC(=O)CSC(C)=O)sc2cc(F)ccc21,-7.81*,-0.104,0.1,i,i,i
CC1(C)C(c2ccccc2)=NC(c2ccccc2)N1O (stereo not given),i,1.59,-8.8,i,i,i
CC(CCc1ccccc1)NC(=O)COC(=O)c1cc(NS(=O)(=O)c2ccc(Cl)c([N+](=O)[O-])c2)ccc1O (stereo not given),i,-1.67,-15.2,6*,i,i
CS(=O)(=O)N(CC(=O)Nc1ccc2c(c1)OCO2)Cc1ccccc1,i,-0.611,-13.1,i,i,i
COc1cccc(CC(=O)Nc2nc3ccccc3[nH]2)c1,i,-1.19,4.9*,i,i,i
O=C(Nc1ncc([N+](=O)[O-])s1)c1ccccc1Br,i,.,-13.3,8*,i,i
COc1ccc(S(=O)(=O)N2CCC(C(=O)N(C)Cc3ccc(C)o3)CC2)cc1OC,.,.,.,.,i,.
S=c1[nH]nc(COc2ccccc2)n1C1CCCCC1,i,11.5*,-9.3,i,i,i
Cc1ccc(C(=O)NNC(=S)NC(=O)COc2ccccc2)cc1,i,94.8*,-8.3,i,i,i
CC(/C=N/n1c(-c2ccco2)n[nH]c1=S)=C\c1ccccc1,i,12.8*,-2.9,i,i,i
COc1ccc(C2=NN(c3ccccc3)C(=O)/C2=C\c2ccc(O)c(OC)c2)cc1,i,-1.59,-3.8,11*,i,i
CC(C)Sc1nsc2nc(=O)c(/C=C3\C=Nc4ccccc43)c(N)n12,i,-1.72,-6.0,i,i,i
CC(C)(C)c1ccc(Oc2ccc(NC(=O)CCCC(=O)O)cn2)cc1,i,1.82,-7.3,i,i,i
CC(Sc1nc(-c2ccccc2)cs1)C(=O)Nc1ccc(Cl)cn1 (stereo not given),i,1,-5.3,i,i,i
CCOC(=O)/C(=C\c1cccnc1)C(=O)c1cc(C(C)=O)c(Nc2ccccc2)s1,i,-0.429,-8.6,i,i,36*
Cc1cc(C)c(S(=O)(=O)c2ccccc2)c(OC(=O)c2c(Cl)cccc2Cl)n1,-7.16*,-1.23,-6.9,i,i,i
CC(C)c1ccc(C2c3[nH]c4ccccc4c3C[C@H]3C(=O)N(c4ccccc4C(=O)N4CCC(C(=O)O)CC4)C(=O)N23)cc1 (stereo not given in full),i,.,-14.2,i,i,i
c1cncc(CNc2ncnc3sc4c(c23)CCC4)c1,i,-0.458,-3.6,i,i,i
C=CCN1C(=O)/C(=C2/Sc3ccc(OC)cc3N2CC)SC1=S,i,.,-3.8,6*,i,i
